Experimental data published in publication PMC5335871 (Bioorganic & medicinal chemistry letters, 2016).

Legend:
[1] = target: T1, GPR35 (Homo sapiens, UniProt Q9HC97); format: cell-based; conditions: 10 μM Zaprinast as agonist
Method in brief: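 Antagonism measured against a 10 μM Zaprinast agonist challenge in U2OS cells permanently expressing HA-GPR35a and βarr2-GFP. Concentration-effect curves for agonist-mediated receptor activation were analysed by nonlinear regression and fitted to sigmoidal dose-response curves to obtain IC50.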

[2] = target: T1, GPR35; conditions: read-out: IC50, antagonism at GPR35; previously identified screening hits; cited from earlier work

T1 sequence (Q9HC97 whole entry): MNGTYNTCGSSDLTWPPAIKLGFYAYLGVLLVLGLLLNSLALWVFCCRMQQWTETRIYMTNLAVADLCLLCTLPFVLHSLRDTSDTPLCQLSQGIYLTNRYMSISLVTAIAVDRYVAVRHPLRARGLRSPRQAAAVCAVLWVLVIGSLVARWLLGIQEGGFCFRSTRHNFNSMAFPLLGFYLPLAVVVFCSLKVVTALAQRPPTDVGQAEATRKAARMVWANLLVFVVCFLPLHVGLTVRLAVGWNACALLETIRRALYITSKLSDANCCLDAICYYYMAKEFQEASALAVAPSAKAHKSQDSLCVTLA

activity as GPR35 antagonist (in words) [1] | SMILES | IC50 [2]
inactive | O=C(Nc1ccc2nc(SCc3ccncc3)sc2c1)c1ccccc1C(=O)N1CCOCC1 [Compound 9] | 
devoid of activity | O=C(Nc1ccc2nc(SCc3ccc(Cl)cc3)sc2c1)c1ccccc1C(=O)N1CCCCC1 [Compound 2] | 
 | CNC(=S)NN=Cc1c(C(=O)OC)cnn1-c1ccc(F)cc1F [Compound 13] | 160 nM
devoid of activity | O=C(Nc1ccc2nc(SCc3ccc(Cl)cc3)sc2c1)c1ccccc1C(=O)N1CCCC1 [Compound 3] | 
